A short description of series [1]: folding enthalpy; higher = less favourable; fluorescence melt of hairpins on a sequencing array, two-state fit. The note with it: sodium 0.088 M. An outline of the steps: (§1)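 With Cy3 and quencher oligos annealed, library hairpins on a sequenced MiSeq flow cell were imaged for Cy3 fluorescence in 50 mM Na-HEPES pH 8.0, 25 mM NaCl, in 2.5 °C steps up to 60 °C. Melting temperature and folding enthalpy were derived from bootstrapped two-state fits of signals normalised to pre-quench Cy3 and to control constructs. Four replicates were combined by inverse variance, with fitted temperatures raised by 9.35 °C to match UV melts.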

Series [2] in a line: melting temperature; fluorescence melt of hairpins on a sequencing array, two-state fit, raised by 9.35 °C to match UV melts. To be noted: sodium 0.088 M. An outline of the steps:
as §1

GATCACCGTCGTGATC ((((((....)))))): the folding enthalpy in series [1] is -163 kJ/mol. For the same sequence, in series [2], the Tm was 55.2 °C.

On to GATCACCTAAGTGATC ((((((....)))))), for which the folding enthalpy in series [1] was -163 kJ/mol. The Tm in series [2] came out at 56.4 °C.

For GATCACCTAGGTGATC ((((((....)))))), the folding enthalpy in series [1] was -173 kJ/mol. Also, the Tm in series [2] was determined as 59.7 °C.

With GATCACCTCTGTGATC ((((((....)))))), the folding enthalpy in series [1] was -177 kJ/mol. In addition, the Tm in series [2] turned out to be 55 °C.

Consider GATCACCTTCGTGATC ((((((....)))))), for which, in series [1], the folding enthalpy was -203 kJ/mol. Further, the Tm in series [2] was 56.7 °C.

Turning to GATCACCTTTGTGATC ((((((....)))))), in series [1], the folding enthalpy is -177 kJ/mol. The Tm in series [2] is 55 °C.

Regarding GATCACGAAAGTGCATC ((((((....))).))), in series [1], the folding enthalpy is -89.6 kJ/mol. Further, in series [2], the Tm was found to be 42.8 °C.

Consider GATCACGAAAGTGTAATC ((((((....)))..))), for which the folding enthalpy in series [1] was -43.1 kJ/mol. In addition, in series [2], the Tm is 30.1 °C.

Take GATCACGAATGTGATC ((((((....)))))): the folding enthalpy in series [1] is -157 kJ/mol. In addition, the Tm in series [2] was found to be 67.7 °C.

With GATCACGACGGTGATC ((((((....)))))), the folding enthalpy in series [1] is -158 kJ/mol. For the same sequence, the Tm in series [2] is 59.8 °C.

Consider GATCACGACTGTGATC ((((((....)))))), for which, in series [1], the folding enthalpy is -155 kJ/mol. Also, the Tm in series [2] came to 64 °C.

As for GATCACGATTGTGATC ((((((....)))))), in series [1], the folding enthalpy is -139 kJ/mol. Further, the Tm in series [2] came out at 56.6 °C.

For GATCACGCCCGTGATC ((((((....)))))), the folding enthalpy in series [1] is -166 kJ/mol. In addition, the Tm in series [2] amounted to 60.6 °C.

Turning to GATCACGGAAACATGATC (((((.(....).))))), the folding enthalpy in series [1] was -109 kJ/mol. Moreover, in series [2], the Tm is 35.4 °C.

With GATCACGGAAACGTGATC (((((((....))))))), the folding enthalpy in series [1] is -143 kJ/mol. Further, in series [2], the Tm is 66.2 °C.

For the sequence GATCACGGATGTGATC ((((((....)))))), in series [1], the folding enthalpy is -155 kJ/mol. Further, the Tm in series [2] amounted to 67.5 °C.

GATCACGGTGGTGATC ((((((....)))))): in series [1], the folding enthalpy was -156 kJ/mol. The Tm in series [2] stood at 58.3 °C.

In the case of GATCACGTAAGTGATC ((((((....)))))), the folding enthalpy in series [1] was -129 kJ/mol. Further, the Tm in series [2] was 69.3 °C.

As for GATCACGTGAGTGATC ((((((....)))))), in series [1], the folding enthalpy was -119 kJ/mol. For the same sequence, the Tm in series [2] came out at 69.2 °C.

Consider GATCACGTGGGTGATC ((((((....)))))), for which, in series [1], the folding enthalpy was -165 kJ/mol. The Tm in series [2] worked out at 57.1 °C.

On to GATCACTAACGTGATC ((((((....)))))), for which the folding enthalpy in series [1] was -138 kJ/mol. In series [2], the Tm turned out to be 54.9 °C.

Turning to GATCACTACGGTGATC ((((((....)))))), the folding enthalpy in series [1] is -159 kJ/mol. For the same sequence, the Tm in series [2] came to 58.7 °C.

For GATCACTCAAGTGATC ((((((....)))))), in series [1], the folding enthalpy is -206 kJ/mol. Also, the Tm in series [2] was 57 °C.

GATCACTCATGTGATC ((((((....)))))): in series [1], the folding enthalpy was -170 kJ/mol. The Tm in series [2] was 57 °C.

GATCACTCCTGTGATC ((((((....)))))): the folding enthalpy in series [1] was -142 kJ/mol. Further, the Tm in series [2] stood at 59.7 °C.

As for GATCACTCGCGTGATC ((((((....)))))), the folding enthalpy in series [1] was -186 kJ/mol. Besides, the Tm in series [2] was determined as 57.1 °C.

GATCACTGACGTGATC ((((((....)))))): the folding enthalpy in series [1] was -134 kJ/mol. Also, the Tm in series [2] came to 54.3 °C.

In the case of GATCACTGCAGTGATC ((((((....)))))), in series [1], the folding enthalpy was -187 kJ/mol. Further, the Tm in series [2] worked out at 61.7 °C.

With GATCACTTACGTGATC ((((((....)))))), the folding enthalpy in series [1] is -159 kJ/mol. Moreover, in series [2], the Tm was 57.4 °C.

As to GATCACTTCGGTGATC ((((((....)))))), in series [1], the folding enthalpy is -167 kJ/mol. Besides, the Tm in series [2] is 57.4 °C.

As to GATCACTTGTGTGATC ((((((....)))))), the folding enthalpy in series [1] is -169 kJ/mol. The Tm in series [2] was determined as 56.1 °C.

Turning to GATCACTTTGGTGATC ((((((....)))))), the folding enthalpy in series [1] was -177 kJ/mol. Further, in series [2], the Tm stood at 57.8 °C.

As to GATCAGAAATCTGATC ((((((....)))))), the folding enthalpy in series [1] is -147 kJ/mol. In series [2], the Tm is 46 °C.

Consider GATCAGAAGACTGATC ((((((....)))))), for which the folding enthalpy in series [1] is -122 kJ/mol. The Tm in series [2] is 44.9 °C.

Consider GATCAGAAGCTGATC ((((((...)))))), for which, in series [1], the folding enthalpy is -138 kJ/mol. The Tm in series [2] came to 48 °C.

As to GATCAGACCACTGATC ((((((....)))))), the folding enthalpy in series [1] is -155 kJ/mol. Also, the Tm in series [2] worked out at 49.4 °C.

Take GATCAGACGCCTGATC ((((((....)))))): the folding enthalpy in series [1] is -168 kJ/mol. Also, the Tm in series [2] stood at 50 °C.

As to GATCAGACGCTGATC ((((((...)))))), the folding enthalpy in series [1] is -143 kJ/mol. The Tm in series [2] is 47.7 °C.

(Values after the array DNA melting data of Ke et al. (doi:10.1101/2024.01.08.574731).)
